# From PubChem
# C2C12 statin: suppressors of statin myotoxicity in C2C12 myotubes, primary screen, cell-based, single point, plate reader. C2C12 myotubes + simvastatin, ATP luminescence, 48 h; scaled: DMSO 0, geranylgeraniol control 100. rescue of ATP level, % at 7.49 µM. hit rate 0.78% among 330,000;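 active means mean ATP rescue above about 67%, or every replicate alone reaching that limit, limit read from the data, passing the limit was not always enough; inconclusive means no clear call, values can overlap the other calls; inactive means mean under the limit and some replicate under it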;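 further: myotubes were challenged with 10 µM simvastatin during compound exposure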
# DENV2 CPE: inhibitors of DENV2 cytopathic effect, primary screen, cell-based, plate reader, single concentration | hit rate 1.7% among 350,000 | DENV2-infected cells, cytopathic effect rescue | CPE inhibition, % at 9.99 µM; in the data active means CPE inhibition above about 20%, passing the limit was not always enough; inconclusive means no clear call, values can overlap the other calls; tested in BHK-21 cells;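 further: 0% = median of neutral control wells and 100% = median of positive control wells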
# E-selectin induc: E-selectin induction in HUVECs, primary screen, imaging, HUVEC, immunofluorescence imaging, single point; hit rate 0.37% among 260,000; AID 686992, 2013; P16581; normalized: neutral wells 0, TNF-alpha wells 100; activation, % at 7.58 µM;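 active means mean E-selectin-positive cell signal at least 10% of the positive control, reached in at least 60% of replicates, without over 20% cell loss; inconclusive means no rule given, readout overlaps actives, possibly toxicity-flagged; inactive means the rest, including those meeting only one limit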
# Target sequence (P16581 whole entry, looked up): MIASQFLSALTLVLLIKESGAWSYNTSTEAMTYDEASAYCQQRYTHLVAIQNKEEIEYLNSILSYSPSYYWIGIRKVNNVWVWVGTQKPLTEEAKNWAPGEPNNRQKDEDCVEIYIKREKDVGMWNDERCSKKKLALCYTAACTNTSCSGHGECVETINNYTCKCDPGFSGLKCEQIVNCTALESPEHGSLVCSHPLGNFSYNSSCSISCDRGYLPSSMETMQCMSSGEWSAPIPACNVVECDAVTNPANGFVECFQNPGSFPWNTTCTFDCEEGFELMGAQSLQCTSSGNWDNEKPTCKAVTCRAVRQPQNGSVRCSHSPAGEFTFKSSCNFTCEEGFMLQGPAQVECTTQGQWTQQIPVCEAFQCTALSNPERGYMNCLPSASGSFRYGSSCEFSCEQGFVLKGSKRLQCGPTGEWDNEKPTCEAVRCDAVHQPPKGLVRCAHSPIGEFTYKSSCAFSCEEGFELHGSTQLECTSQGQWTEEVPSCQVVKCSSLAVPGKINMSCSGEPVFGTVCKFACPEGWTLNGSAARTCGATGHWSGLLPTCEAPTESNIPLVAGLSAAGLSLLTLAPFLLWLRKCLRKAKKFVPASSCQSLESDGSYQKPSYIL
#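 Material: HUVEC primary endothelial cells; Amount: 3,000 cells per well; Dosing: single concentration; Medium: EGM-2 growth medium on 0.1% gelatin-coated wells; Read-out basis: percent E-selectin-positive cells; Signal: immunofluorescence imaging; Control set: TNF-alpha, DMSO.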
# An asterisk follows results filed as active; ? = inconclusive; · = not tested or not shown. Hits are enriched below; roughly 2.2% of the tested compounds scored in any of these assays.
SMILES,C2C12 statin,DENV2 CPE,E-selectin induc
CC=Cc1ccc2n(c1=O)C[C@H]1[C@H](CO)[C@@H](C(=O)N3CCOCC3)N(CC3CC3)[C@@H]21 (mixture of isomers),-4,-9,0
C[C@@H]1CCCCO[C@@H](CN(C)C(=O)Nc2ccc(C(F)(F)F)cc2)[C@@H](C)CN([C@@H](C)CO)C(=O)c2cc(NC(=O)C3CCCCC3)ccc2O1,·,-8,0
COc1ccc(S(=O)(=O)Nc2ccc3c(c2)CC(=O)N([C@H](C)CO)C[C@@H](C)[C@@H](CN(C)S(C)(=O)=O)O3)cc1,20,-1,-9
Cc1cc(N2CCN(c3nnnn3-c3ccccc3)CC2)n2ncnc2n1,111*,·,·
O=C(C[C@H]1C=C[C@@H](NC(=O)C2CCC2)[C@@H](CO)O1)NCC1CC1,0,58*,0
CC1CCc2nc(NC(=O)CN3CCOCC3)sc2C1 (centres undefined),0,·,·
CN1C(=O)c2cc(NC(=O)c3ccc(F)c(F)c3)ccc2OC[C@@H]2O[C@H](CC(=O)O)CC[C@@H]21,-3,5,0
C[C@H]1CN([C@@H](C)CO)C(=O)c2cccc(NS(=O)(=O)c3ccc(F)cc3)c2O[C@@H]1CN(C)S(=O)(=O)c1cn(C)cn1,-7,-1,0
Cc1ccccc1CN(C)C[C@@H]1OCc2cnnn2CCCC(=O)N([C@@H](C)CO)C[C@@H]1C,-1,-2,0
N#CCc1c(C#N)c(N)nc(N2CCN(S(=O)(=O)c3ccccc3)CC2)c1C#N,84*,·,·
CCC(=O)Nc1ccc2c(c1)C(=O)N(C)[C@@H]1CC[C@H](CC(=O)NCc3ccccc3)O[C@@H]1CO2,2,6,0
C[C@@H]1CCCCO[C@@H](CN(C)Cc2ccc3c(c2)OCO3)[C@H](C)CN([C@@H](C)CO)C(=O)c2cc(NC(=O)Nc3ccc(F)cc3)ccc2O1,-70,-1,0
COc1ccccc1C(=O)Nc1ccc2c(c1)OCO2,114*,·,·
O=C(COc1ccccc1/C=C1/NC(=O)NC1=O)Nc1ccccc1,6,-4,0
C[C@H](CO)N1C[C@H](C)[C@@H](CN(C)C(=O)Nc2ccc(F)cc2)Oc2cc(-c3ccc(F)cc3)ccc2S1(=O)=O,-4,·,0
O=C(Nc1ccc(Cl)cc1)N1C[C@H]2[C@@H](c3ccccc31)[C@@H](CO)N2C(=O)c1ccccn1,-1,6,1
C/C=C/c1ccc(OCCCNC(C)CC)c(OC)c1 (centres undefined),99*,·,·
C[C@@H]1CN([C@@H](C)CO)C(=O)c2cc(NC(=O)Nc3ccc(F)cc3)ccc2O[C@@H](C)CCCCO[C@H]1CN(C)Cc1ccncc1,107*,-3,0
C[C@@H]1CN([C@@H](C)CO)C(=O)Cc2cc(NC(=O)CCCCCC(=O)Nc3ccccc3N)ccc2O[C@H]1CN(C)S(C)(=O)=O,19,2,-20
Cc1cc(N2CCN(c3ccccc3)CC2)n2nnnc2n1,149*,·,·
CCC(=O)NC[C@H]1[C@@H](c2ccc(-c3ccccc3)cc2)[C@H](CO)N1C(=O)C1CC1,1,-10,1
COc1ccc(S(=O)(=O)Nc2cccc3c2O[C@H](CN(C)Cc2ccc(-c4ccccc4)cc2)[C@H](C)CN([C@H](C)CO)C3=O)cc1,24,-7,0
O=C(C1CCC1)N1CC2(C1)[C@@H](c1ccccc1)[C@@H](CO)N2Cc1ccc(Cl)cc1,·,16,0
CCCNC(=O)[C@H]1[C@H](CO)[C@H]2Cn3c(cccc3=O)[C@@H]1N2CCC(F)(F)F,-21,20*,0
C[C@H](CO)NC(=O)[C@@H]1C[C@H]1[C@@H](NP(=O)(c1ccccc1)c1ccccc1)c1ccccc1,116*,-6,·
SMILES,C2C12 statin,DENV2 CPE,E-selectin induc
COc1ccc2c3c(n(C)c2c1)[C@H](CO)N(C(=O)NC(C)C)CC31CCN(CC2CCCCC2)CC1,·,7,1
CCCC(=O)Nc1ccc2c(c1)C(=O)N(C)C[C@H](OC)[C@@H](C)CN(CC1CCOCC1)[C@H](C)CO2,2,·,0
C[C@H](CO)N1C[C@H](C)[C@@H](CN(C)Cc2ccc(C(F)(F)F)cc2)Oc2c(NC(=O)Nc3ccccc3)cccc2C1=O,-14,6,1
Nc1ccc(C(=O)O)c(O)c1,8,1,0
C[C@H]1CN([C@@H](C)CO)C(=O)Cc2cc(NC(=O)CCCCCC(=O)Nc3ccccc3N)ccc2O[C@@H]1CN(C)Cc1ccc(Cl)c(Cl)c1,124*,-16,-5
C[C@@H]1CCCCO[C@@H](CN(C)CC2CCCCC2)[C@H](C)CN([C@@H](C)CO)C(=O)c2cc(NC(=O)Nc3ccccc3)ccc2O1,·,-21,0
Cc1cccc(S(=O)(=O)NC[C@H]2CC[C@@H]3NC[C@@H]3O2)c1,·,2,·
C[C@H]1CN([C@@H](C)CO)S(=O)(=O)c2ccc(/C=C/c3ccccc3)cc2O[C@H]1CN(C)Cc1cncnc1,7,?,0
O=C(C[C@H]1C=C[C@H](NS(=O)(=O)c2ccc(F)cc2)[C@@H](CO)O1)NCc1ccncn1,8,?,0
O=S(=O)(Cc1ccccc1)NCC[C@@H]1CC[C@@H](NS(=O)(=O)c2ccccc2)[C@H](CO)O1,-5,-7,0
O=C(CCSc1nc(-c2ccc3c(c2)OCO3)cc(C(F)(F)F)n1)NCc1ccco1,2,6,1
COC(=O)c1ccc(N2C(c3ccsc3)=Cc3cc4c(cc3C2CC(=O)c2ccco2)OCO4)cc1 (centres undefined),·,11,0
CCS(=O)(=O)Nc1ccc2c(c1)C(=O)N(C)[C@H]1CC[C@@H](CC(=O)Nc3ccccc3)O[C@@H]1CO2,-2,0,0
O=C(CCN1C(=O)S/C(=C\c2ccc(Cl)cc2)C1=O)Nc1ccc(C(=O)O)cc1,6,?,-1
CC(C)CC#Cc1cnc2c(c1)C(=O)N([C@H](C)CO)C[C@H](C)[C@H](CN(C)C(=O)C1CCOCC1)O2,6,4,0
Cc1cccc(Nc2nc(-c3c(C)nc4ccccn34)cs2)c1,-160,·,·
CNC(=O)C[C@@H]1CC[C@@H]2[C@H](COc3ccc(NC(=O)C4CCCCC4)cc3C(=O)N2C)O1,6,-6,0
COc1cc(CN2[C@@H]3CNC[C@H]2C3c2ccc(-c3ccccc3C)cc2)cc(OC)c1 (some centres undefined),·,0,0
Cc1nn(-c2ccccn2)c2c1-c1nc(N)ncc1CC2,115*,·,·
CO[C@H]1CC[C@@H]2CCOc3ccc(C#N)cc3C(=O)N(C)C[C@H](c3ccccc3)CC(=O)N(C)C[C@@H]1O2,17,·,0
COc1ccc2c3c(n(C)c2c1)[C@H](CO)N(C(=O)NC(C)C)CC31CCN(CC2CCCC2)CC1,·,40*,0
